In brackets after ≈: the same amount, converted by molar mass.
Assays:
Assay type in all cases: functional
Staphylococcus aureus [1] = experiment: Antibacterial activity against erythromycin-susceptible Staphylococcus aureus ATCC 25923 incubated for 24 hrs by broth dilution method; conditions: ATCC 25923, 24 h
Procedure, shortened: (§1)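 CLSI broth microdilution in cation-adjusted Mueller-Hinton broth. Twofold dilutions spanned 0.25–128 or 0.5–256 µg/mL, with CAM and AZM as controls. Log-phase bacteria were added and incubated 24 h at 37 °C. MIC was read by turbidity as the concentration of the last clear well.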

Streptococcus pneumoniae [2] = experiment: Antibacterial activity against erythromycin-resistant Streptococcus pneumoniae B1 expressing the ermB incubated for 24 hrs by broth dilution method
Streptococcus pneumoniae [3] = experiment: Antibacterial activity against erythromycin-resistant Streptococcus pneumoniae AB11 expressing the ermB and mefA incubated for 24 hrs by broth dilution method
Staphylococcus aureus [4] = experiment: Antibacterial activity against methicillin-resistant Staphylococcus aureus ATCC 43300 incubated for 24 hrs by broth dilution method; conditions: ATCC 43300, 24 h
Pseudomonas aeruginosa = experiment: Antibacterial activity against penicillin-susceptible Pseudomonas aeruginosa ATCC 27853 incubated for 24 hrs by broth dilution method; conditions: ATCC 27853, 24 h; procedure, shortened: as §1
Bacillus subtilis = experiment: Antibacterial activity against penicillin-susceptible Bacillus subtilis ATCC 9372 incubated for 24 hrs by broth dilution method; conditions: ATCC 9372, 24 h; procedure, shortened: as §1
Staphylococcus aureus [5] = experiment: Antibacterial activity against penicillin-resistant Staphylococcus aureus ATCC 31007 incubated for 24 hrs by broth dilution method; conditions: ATCC 31007, 24 h
Streptococcus pyogenes [6] = experiment: Antibacterial activity against erythromycin-resistant Streptococcus pyogenes 2 clinical isolate incubated for 24 hrs by broth dilution method
Streptococcus pyogenes [7] = experiment: Antibacterial activity against erythromycin-susceptible Streptococcus pyogenes 1 clinical isolate incubated for 24 hrs by broth dilution method; procedure, shortened: as §1
Escherichia coli = experiment: Antibacterial activity against penicillin-susceptible Escherichia coli ATCC 25922 incubated for 24 hrs by broth dilution method; conditions: ATCC 25922, 24 h; procedure, shortened: as §1

SMILES | MIC (Staphylococcus aureus [1]) [µg/mL] | MIC (Streptococcus pneumoniae [2]) [µg/mL] | MIC (Streptococcus pneumoniae [3]) [µg/mL] | MIC (Staphylococcus aureus [4]) [µg/mL] | MIC (Pseudomonas aeruginosa) [µg/mL] | MIC (Bacillus subtilis) [µg/mL] | MIC (Staphylococcus aureus [5]) [µg/mL] | MIC (Streptococcus pyogenes [6]) [µg/mL] | MIC (Streptococcus pyogenes [7]) [µg/mL] | MIC (Escherichia coli) [µg/mL]
CO[C@]1(C)C[C@@H](C)[C@H](O)[C@H](C)CN(C)[C@H](Cn2cc(-c3ccc(F)cc3)nn2)COC(=O)[C@H](C)[C@@H](O[C@H]2C[C@@](C)(OC)[C@@H](O)[C@H](C)O2)[C@H](C)[C@H]1O[C@@H]1O[C@H](C)C[C@H](N(C)C)[C@H]1O | 16 (≈ 18.2 µM) | 128 (≈ 145 µM) | 128 (≈ 145 µM) | 256 (≈ 291 µM) | 128 (≈ 145 µM) | 16 (≈ 18.2 µM) | 128 (≈ 145 µM) | 128 (≈ 145 µM) | 16 (≈ 18.2 µM) | > 128
CO[C@]1(C)C[C@@H](C)[C@H](O)[C@H](C)CN(C)C[C@@H](COCc2cn(-c3ccccc3)nn2)OC(=O)[C@H](C)[C@@H](O[C@H]2C[C@@](C)(OC)[C@@H](O)[C@H](C)O2)[C@H](C)[C@H]1O[C@@H]1O[C@H](C)C[C@H](N(C)C)[C@H]1O | 1 (≈ 1.12 µM) | 256 (≈ 287 µM) | 64 (≈ 71.7 µM) | 256 (≈ 287 µM) | 128 (≈ 143 µM) | 1 (≈ 1.12 µM) | > 256 | 64 (≈ 71.7 µM) | 1 (≈ 1.12 µM) | 128 (≈ 143 µM)
CCc1ccc(-n2cc(COC[C@@H]3CN(C)C[C@@H](C)[C@@H](O)[C@H](C)C[C@@](C)(OC)[C@H](O[C@@H]4O[C@H](C)C[C@H](N(C)C)[C@H]4O)[C@@H](C)[C@H](O[C@H]4C[C@@](C)(OC)[C@@H](O)[C@H](C)O4)[C@@H](C)C(=O)O3)nn2)cc1 | 4 (≈ 4.35 µM) | 32 (≈ 34.8 µM) | 32 (≈ 34.8 µM) | 64 (≈ 69.6 µM) | 128 (≈ 139 µM) | 2 (≈ 2.17 µM) | 64 (≈ 69.6 µM) | 32 (≈ 34.8 µM) | 4 (≈ 4.35 µM) | 128 (≈ 139 µM)
COc1ccc(-c2cn(C[C@@H]3COC(=O)[C@H](C)[C@@H](O[C@H]4C[C@@](C)(OC)[C@@H](O)[C@H](C)O4)[C@H](C)[C@@H](O[C@@H]4O[C@H](C)C[C@H](N(C)C)[C@H]4O)[C@](C)(OC)C[C@@H](C)[C@H](O)[C@H](C)CN3C)nn2)cc1 | 64 (≈ 71.7 µM) | 128 (≈ 143 µM) | 128 (≈ 143 µM) | 128 (≈ 143 µM) | > 128 | 32 (≈ 35.9 µM) | 32 (≈ 35.9 µM) | 128 (≈ 143 µM) | 4 (≈ 4.48 µM) | > 128
CO[C@]1(C)C[C@@H](C)[C@H](O)[C@H](C)CN(C)C[C@@H](Cn2cc(-c3ccccn3)nn2)OC(=O)[C@H](C)[C@@H](O[C@H]2C[C@@](C)(OC)[C@@H](O)[C@H](C)O2)[C@H](C)[C@H]1O[C@@H]1O[C@H](C)C[C@H](N(C)C)[C@H]1O | 2 (≈ 2.32 µM) | 128 (≈ 148 µM) | 128 (≈ 148 µM) | > 256 | 64 (≈ 74.2 µM) | 4 (≈ 4.63 µM) | > 256 | 128 (≈ 148 µM) | 1 (≈ 1.16 µM) | 128 (≈ 148 µM)
CO[C@]1(C)C[C@@H](C)[C@H](O)[C@H](C)CN(C)C[C@H](Cn2cc(-c3ccc(Cl)cc3)nn2)OC(=O)[C@H](C)[C@@H](O[C@H]2C[C@@](C)(OC)[C@@H](O)[C@H](C)O2)[C@H](C)[C@H]1O[C@@H]1O[C@H](C)C[C@H](N(C)C)[C@H]1O | 2 (≈ 2.23 µM) | 128 (≈ 143 µM) | 128 (≈ 143 µM) | 128 (≈ 143 µM) | 64 (≈ 71.4 µM) | 1 (≈ 1.12 µM) | 128 (≈ 143 µM) | 64 (≈ 71.4 µM) | 0.12 (≈ 0.134 µM) | 32 (≈ 35.7 µM)
COc1ccc(-n2cc(COC[C@@H]3CN(C)C[C@@H](C)[C@@H](O)[C@H](C)C[C@@](C)(OC)[C@H](O[C@@H]4O[C@H](C)C[C@H](N(C)C)[C@H]4O)[C@@H](C)[C@H](O[C@H]4C[C@@](C)(OC)[C@@H](O)[C@H](C)O4)[C@@H](C)C(=O)O3)nn2)cc1 | 8 (≈ 8.68 µM) | 256 (≈ 278 µM) | 128 (≈ 139 µM) | 256 (≈ 278 µM) | 128 (≈ 139 µM) | 2 (≈ 2.17 µM) | 256 (≈ 278 µM) | 128 (≈ 139 µM) | 4 (≈ 4.34 µM) | 128 (≈ 139 µM)
CO[C@]1(C)C[C@@H](C)[C@H](O)[C@H](C)CN(C)C[C@H](COCc2cn(-c3ccc(C(C)C)cc3)nn2)OC(=O)[C@H](C)[C@@H](O[C@H]2C[C@@](C)(OC)[C@@H](O)[C@H](C)O2)[C@H](C)[C@H]1O[C@@H]1O[C@H](C)C[C@H](N(C)C)[C@H]1O | 1 (≈ 1.07 µM) | 64 (≈ 68.5 µM) | 32 (≈ 34.3 µM) | 64 (≈ 68.5 µM) | 16 (≈ 17.1 µM) | 0.5 (≈ 0.535 µM) | 128 (≈ 137 µM) | 32 (≈ 34.3 µM) | 1 (≈ 1.07 µM) | 64 (≈ 68.5 µM)
CCCc1ccc(-n2cc(COC[C@H]3CN(C)C[C@@H](C)[C@@H](O)[C@H](C)C[C@@](C)(OC)[C@H](O[C@@H]4O[C@H](C)C[C@H](N(C)C)[C@H]4O)[C@@H](C)[C@H](O[C@H]4C[C@@](C)(OC)[C@@H](O)[C@H](C)O4)[C@@H](C)C(=O)O3)nn2)cc1 | 0.5 (≈ 0.535 µM) | 64 (≈ 68.5 µM) | 32 (≈ 34.3 µM) | 128 (≈ 137 µM) | 16 (≈ 17.1 µM) | 0.5 (≈ 0.535 µM) | 128 (≈ 137 µM) | 64 (≈ 68.5 µM) | 1 (≈ 1.07 µM) | 64 (≈ 68.5 µM)
CO[C@]1(C)C[C@@H](C)[C@H](O)[C@H](C)CN(C)C[C@H](COCc2cn(-c3ccc(C)cc3)nn2)OC(=O)[C@H](C)[C@@H](O[C@H]2C[C@@](C)(OC)[C@@H](O)[C@H](C)O2)[C@H](C)[C@H]1O[C@@H]1O[C@H](C)C[C@H](N(C)C)[C@H]1O | 0.5 (≈ 0.552 µM) | 256 (≈ 283 µM) | 64 (≈ 70.6 µM) | 256 (≈ 283 µM) | 16 (≈ 17.7 µM) | ≤ 0.25 | 256 (≈ 283 µM) | 64 (≈ 70.6 µM) | 1 (≈ 1.1 µM) | 64 (≈ 70.6 µM)
CO[C@]1(C)C[C@@H](C)[C@H](O)[C@H](C)CN(C)C[C@@H](Cn2cc(-c3ccc(Cl)cc3)nn2)OC(=O)[C@H](C)[C@@H](O[C@H]2C[C@@](C)(OC)[C@@H](O)[C@H](C)O2)[C@H](C)[C@H]1O[C@@H]1O[C@H](C)C[C@H](N(C)C)[C@H]1O | 8 (≈ 8.92 µM) | 64 (≈ 71.4 µM) | 64 (≈ 71.4 µM) | 64 (≈ 71.4 µM) | > 128 | 16 (≈ 17.8 µM) | 64 (≈ 71.4 µM) | 32 (≈ 35.7 µM) | 2 (≈ 2.23 µM) | 128 (≈ 143 µM)
CO[C@]1(C)C[C@@H](C)[C@H](O)[C@H](C)CN(C)C[C@@H](COCc2cn(-c3ccc(C)cc3)nn2)OC(=O)[C@H](C)[C@@H](O[C@H]2C[C@@](C)(OC)[C@@H](O)[C@H](C)O2)[C@H](C)[C@H]1O[C@@H]1O[C@H](C)C[C@H](N(C)C)[C@H]1O | 4 (≈ 4.41 µM) | 128 (≈ 141 µM) | 64 (≈ 70.6 µM) | 128 (≈ 141 µM) | 128 (≈ 141 µM) | 2 (≈ 2.21 µM) | 256 (≈ 283 µM) | 32 (≈ 35.3 µM) | 4 (≈ 4.41 µM) | 128 (≈ 141 µM)
CO[C@]1(C)C[C@@H](C)[C@H](O)[C@H](C)CN(C)C[C@H](Cn2cc(-c3ccccn3)nn2)OC(=O)[C@H](C)[C@@H](O[C@H]2C[C@@](C)(OC)[C@@H](O)[C@H](C)O2)[C@H](C)[C@H]1O[C@@H]1O[C@H](C)C[C@H](N(C)C)[C@H]1O | 4 (≈ 4.63 µM) | > 256 | 256 (≈ 297 µM) | > 256 | 64 (≈ 74.2 µM) | 2 (≈ 2.32 µM) | > 256 | 128 (≈ 148 µM) | 1 (≈ 1.16 µM) | 128 (≈ 148 µM)
CO[C@]1(C)C[C@@H](C)[C@H](O)[C@H](C)CN(C)C[C@H](Cn2cc(-c3ccc(F)cc3)nn2)OC(=O)[C@H](C)[C@@H](O[C@H]2C[C@@](C)(OC)[C@@H](O)[C@H](C)O2)[C@H](C)[C@H]1O[C@@H]1O[C@H](C)C[C@H](N(C)C)[C@H]1O | 2 (≈ 2.27 µM) | 256 (≈ 291 µM) | 256 (≈ 291 µM) | 256 (≈ 291 µM) | 64 (≈ 72.7 µM) | 2 (≈ 2.27 µM) | 256 (≈ 291 µM) | 64 (≈ 72.7 µM) | 0.25 (≈ 0.284 µM) | 32 (≈ 36.4 µM)
CO[C@]1(C)C[C@@H](C)[C@H](O)[C@H](C)CN(C)C[C@@H](Cn2cc(-c3ccccc3)nn2)OC(=O)[C@H](C)[C@@H](O[C@H]2C[C@@](C)(OC)[C@@H](O)[C@H](C)O2)[C@H](C)[C@H]1O[C@@H]1O[C@H](C)C[C@H](N(C)C)[C@H]1O | 0.5 (≈ 0.58 µM) | 64 (≈ 74.2 µM) | 64 (≈ 74.2 µM) | 256 (≈ 297 µM) | 64 (≈ 74.2 µM) | 1 (≈ 1.16 µM) | 128 (≈ 148 µM) | 64 (≈ 74.2 µM) | 0.5 (≈ 0.58 µM) | 64 (≈ 74.2 µM)
CCCCc1ccc(-c2cn(C[C@H]3CN(C)C[C@@H](C)[C@@H](O)[C@H](C)C[C@@](C)(OC)[C@H](O[C@@H]4O[C@H](C)C[C@H](N(C)C)[C@H]4O)[C@@H](C)[C@H](O[C@H]4C[C@@](C)(OC)[C@@H](O)[C@H](C)O4)[C@@H](C)C(=O)O3)nn2)cc1 | 1 (≈ 1.09 µM) | 16 (≈ 17.4 µM) | 32 (≈ 34.8 µM) | 16 (≈ 17.4 µM) | 64 (≈ 69.7 µM) | 1 (≈ 1.09 µM) | 32 (≈ 34.8 µM) | 16 (≈ 17.4 µM) | 0.06 (≈ 0.0653 µM) | 128 (≈ 139 µM)
CO[C@]1(C)C[C@@H](C)[C@H](O)[C@H](C)CN(C)C[C@H](COCc2cn(-c3cccc(C(F)(F)F)c3)nn2)OC(=O)[C@H](C)[C@@H](O[C@H]2C[C@@](C)(OC)[C@@H](O)[C@H](C)O2)[C@H](C)[C@H]1O[C@@H]1O[C@H](C)C[C@H](N(C)C)[C@H]1O | 1 (≈ 1.04 µM) | 128 (≈ 133 µM) | 64 (≈ 66.7 µM) | 256 (≈ 267 µM) | 16 (≈ 16.7 µM) | 1 (≈ 1.04 µM) | 256 (≈ 267 µM) | 64 (≈ 66.7 µM) | 2 (≈ 2.08 µM) | 64 (≈ 66.7 µM)
